From PubChem BioAssay
Only some compounds are listed: those with a hit (about 2.3% of all), similar ones and a draw of the others.
TRPC4 agonist – opens the mouse TRPC4 cation channel; B-score at 10 µM; Q9QUQ5; HEK293 TRPC4beta/mu-opioid, Fluo4 calcium fluorescence; active compounds read high; AID 2237; 310,000 compounds, 0.49% hits;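 active = B-score above 5 SD of library B-scores, and initial fluorescence ratio not above library mean plus 5 SD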;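 also: positive B-score marks a calcium rise read as TRPC4 activation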
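Technique: kinetic Fluo4 calcium fluorescence; Test system: TRPC4beta and mu-opioid receptor HEK293 stable cells; Measure: B-scored integrated calcium fluorescence ratio; Benchmarks: low control buffer alone, high control maximal DAMGO; Schedule: 45 min room-temperature Fluo4 loading, 110 s read.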
TRPC4 PAM – allosterically enhances the mouse TRPC4 cation channel; HEK293 TRPC4beta/mu-opioid, DAMGO EC20, Fluo-4 Ca2+ flux; active compounds read high; B-score at 10 µM; 310,000 compounds, 0.42% hits;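 active = B-score of calcium response area above 5 SD of library B-scores, with initial fluorescence ratio within 5 SD of library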;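 also: B-score of integrated fluorescence ratio over time as area under calcium response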
TRPC4 block – TRPC4 (mouse) channel inhibition; B-score at 10 µM; HEK293 TRPC4beta/mu-opioid, DAMGO-evoked Fluo4 calcium flux; active compounds read low; AID 2247; 300,000 compounds, 0.39% hits;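 active = B-score over 3 SD under the library average, no early fluorescence shift, positive overall ratio signal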
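Material: HEK293 cells with stable TRPC4beta plus mu-opioid receptor expression / Probe or stimulus: DAMGO in two steps, submaximal then maximal / Compound: single concentration per test compound / Technique: kinetic Fluo4 fluorescence imaging of calcium influx / Read-out: per-well B score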
TRPC6 activator – activators of mouse TRPC6 channel. Q61143. HEK293-TRPC6 membrane potential dye fluorescence; active compounds read high. B-score at 10 µM. 310,000 compounds, 0.13% hits. AID 2550;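 active = B-score of the integrated fluorescence ratio above library mean plus 3 SD, and starting fluorescence ratio within library mean plus 5 SD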;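 also: higher score means more depolarization so channel activation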
TRPC6 inh – mouse TRPC6 channel inhibition; Q61143; 310,000 compounds, 1.1% hits; B-score at 10 µM; HEK293-TRPC6, membrane potential dye, ACh-evoked depolarization; active compounds read low;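 active = B-score under library mean minus 3 SD, initial fluorescence not abnormally high, positive integrated signal ratio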;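 also: B-score derived from integrated fluorescence ratio over the kinetic read; more negative B-score means stronger inhibition of depolarization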
TRPC4 sel inh 2 – mouse TRPC4 off-target activity of TRPC6 inhibitors, second screen; 920 compounds, 42% hits; shares compounds with TRPC6 inh; HEK293 TRPC4/MOR, membrane potential dye fluorescence; channel activated by saturating DAMGO dose; inhibition, % at 10 µM;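 active = compounds whose fluorescence signal differed from control wells by over 3 SD, either direction, in both duplicate plates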
TRPC4 spec – tests whether TRPC6 inhibitors also affect mouse TRPC4. shares compounds with TRPC6 inh. HEK293 TRPC4/mu-opioid, membrane potential fluorescence. activity change, negative = inhibition, % at 10 µM. 920 compounds, 61% hits. AID 2777;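 active = rise or fall in signal beyond 3 SD of buffer-only wells in both replicate plates, either sign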;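 also: integrated kinetic ratio of fluorescence range over baseline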
HEK293 MPD ctr 2-1 – parental HEK293 nonspecific activity of TRPC6 inhibitors, second screen. shares compounds with TRPC6 inh. parental HEK293 membrane potential dye fluorescence; maximal acetylcholine challenge after compound addition. signal change vs control, % at 10 µM. 920 compounds, 31% hits. AID 2779;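 active = membrane potential signal moving either way by over 3 SD of the maximum-effect control, in both duplicate plates, meaning non-specific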
HEK293 MPD ctr-1 – counter-screen for TRPC6 inhibitors: effect in parental HEK293 cells | shares compounds with TRPC6 inh | parental HEK293 membrane potential dye fluorescence | membrane potential signal change, % at 10 µM | 920 compounds, 60% hits;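 active = membrane potential signal shifting up or down by more than 3 SD of buffer-only wells, on both duplicate plates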
HEK293 MPD ctr-2 – parental HEK293 nonspecific activity of TRPC6 modulators; shares compounds with TRPC6 inh; membrane potential dye fluorescence; membrane potential signal change, % at 10 µM; 2,400 compounds, 51% hits; AID 488924;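 active = membrane potential signal moves up or down beyond 5 SD from buffer-only wells, on both duplicate plates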
HEK293 MPD ctr 2-2 – parental HEK293 nonspecific activity of TRPC6 modulators, second screen; AID 488926; membrane potential dye fluorescence; after compound, maximal acetylcholine stimulation; inhibition, % at 10 µM; shares compounds with TRPC6 inh; 2,400 compounds, 14% hits;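 active = membrane potential signal drops by more than 5 SD from the mean control signal, in both duplicate plates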;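 also: plate controls were acetylcholine ECmax control wells for no effect and buffer only wells for full effect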
TRPC4/MOR mod – mouse TRPC4 off-target activity of TRPC6 modulators; shares compounds with TRPC6 inh; 2,400 compounds, 69% hits; HEK293 TRPC4/mu-opioid, membrane potential fluorescence; percent change from control (negative = decrease, positive = increase), % at 10 µM;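 active = membrane potential signal moved up or down beyond 5 SD of buffer control wells, in both duplicate plates, actives on both sides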;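 also: plate controls were assay buffer wells for no effect and DAMGO maximal-effect wells for full effect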
TRPC4/MOR inh 2 – second check of whether TRPC6 modulators also affect mouse TRPC4. shares compounds with TRPC6 inh. HEK293 TRPC4/mu-opioid, membrane potential dye fluorescence; stimulated with maximal-effect DAMGO. inhibition, % at 10 µM. 2,400 compounds, 55% hits;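 active = drop in membrane potential signal beyond 5 SD of the control wells in both duplicate plates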;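 also: TRPC4 counter screen for TRPC6 hits run under conditions tuned for TRPC6 not TRPC4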
TRPC6 block conf – confirmation of mouse TRPC6 inhibitors | shares compounds with TRPC6 inh | HEK293-TRPC6, membrane potential dye, ACh-evoked depolarization | inhibition, % at 10 µM | 3,300 compounds, 43% hits;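 active = fluorescence ratio falls more than 5 SD below the full-stimulation control mean, in both duplicate runs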;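 also: integrated fluorescence ratio of peak minus minimum over baseline after agonist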
TRPC6 act confirm – mouse TRPC6 activator confirmation | shares compounds with TRPC6 inh | HEK293-TRPC6 membrane potential dye fluorescence, FDSS | activation, % at 10 µM | 2,800 compounds, 11% hits | AID 488961;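 active = ratio signal rise beyond 5 SD above unstimulated control wells' mean, seen in both duplicate runs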;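 also: plate controls were buffer EC0 wells for no effect and acetylcholine ECmax response for full effect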
The depositor's hits bear a star; i = inactive; . = no result shown.

SMILES	TRPC4 agonist	TRPC4 PAM	TRPC4 block	TRPC6 activator	TRPC6 inh	HEK293 MPD ctr-2	HEK293 MPD ctr 2-2	TRPC4/MOR mod	TRPC4/MOR inh 2	TRPC6 block conf	TRPC6 act confirm	others
Cc1cccc(SC2CCN(C(=O)C3CCC(=O)N(C4CC4)C3)CC2)c1 (stereo not drawn)	i	i	i	i	i	.	.	.	.	.	.
COc1cc2c(cc1OC)-c1c(OC)c(OC)cc3ccnc(c13)C2=O	i	i	i	i	-7.86*	.	.	.	.	53.8%*	i	TRPC4 sel inh 2=63.0%*;TRPC4 spec=-26.2%*;HEK293 MPD ctr 2-1=-58.0%*;HEK293 MPD ctr-1=-425.5%*
CCn1cnc2cc(NCc3ccc(Cl)cc3)ccc21	i	i	i	i	-5.59*	i	i	i	39.5%*	48.5%*	i
COc1ccc(-c2cc3nc4n(c(=O)c3s2)CCC4)cc1	i	i	i	i	i	.	.	.	.	.	.
COc1cc2cccc(OC)c(=O)c2c(O)c1OC	i	i	i	i	i	.	.	.	.	.	.
CS(=O)(=O)N(CC(=O)NCc1ccc(Cl)cc1)C1CCCCC1	i	i	i	i	i	.	.	.	.	.	.
COc1ccc(CN(C)C(=O)c2ccc(NC(=O)CC3SC(N4CCCC4)=NC3=O)cc2)c(OC)c1OC (stereo not drawn)	i	i	i	i	i	.	.	.	.	.	.
N=c1c2ccccc2nc2n1CCCCCCCCCCC2	i	i	i	i	-7.61*	.	.	.	.	i	.	TRPC4 sel inh 2=50.0%*;TRPC4 spec=17.1%*;HEK293 MPD ctr 2-1=253.5%*;HEK293 MPD ctr-1=18.3%*
NC(=O)C1CC(=O)N(c2ccc(OCc3ccc(F)cc3)cc2)C1 (stereo not drawn)	i	i	i	i	i	.	.	.	.	.	.
CCc1noc(C)c1C(=O)Nc1ccc(-c2nnc3n2CCCCC3)cc1	i	i	i	i	-4.98*	i	i	i	i	i	i
CS(=O)(=O)c1ccc2nc(NC(=O)CN3C(=O)NC4(CCCC4)C3=O)sc2c1	i	i	i	i	i	.	.	.	.	.	.
CN(C)/C=C/C(=O)c1ccc(OCCN(C)c2ccccn2)cc1	i	i	i	i	-6.72*	.	.	.	.	i	i	TRPC4 sel inh 2=46.0%*;TRPC4 spec=37.3%*;HEK293 MPD ctr 2-1=i;HEK293 MPD ctr-1=i
Cc1ccc(/C(C#N)=C\c2ccc(N3CCOCC3)o2)cc1	i	i	i	27.1*	i	419.5%*	i	97.5%*	i	i	115.0%*
COC(=O)c1ccccc1OCC(=O)NC1CCCCC1	i	i	i	i	-5.29*	i	i	8.0%*	i	i	.
